Article PMC6028879 (Clinical Pharmacokinetics, 2018)

Experiments:
Drug-drug interaction = type: in vivo, human; conditions: ITZ 200 mg oral solution once daily; during the blood sampling period for VPR
Method in brief: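 This was a fixed-sequence, open-label study. In period 1, the test compound was given as a single oral 4 mg tablet, fasted, with water. After a washout of ≥ 4 weeks, itraconazole 200 mg oral solution was given once daily for 14 days. On day 4 the test compound was dosed 1 h after itraconazole. Plasma was sampled to 11 or 13 days and measured by validated LC–MS/MS. Non-compartmental analysis was used. Log-transformed AUC0–11d and Cmax were analysed by ANOVA with treatment and subject effects, giving ratio estimates, 90% CI and 95% PI.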

[1] = ulipristal acetate with ketoconazole; cited from earlier work

Compound	geometric mean ITZ trough concentrations (Drug-drug interaction)	increase in exposure with ketoconazole [1]
CCC(C)n1ncn(-c2ccc(N3CCN(c4ccc(OCC5COC(Cn6cncn6)(c6ccc(Cl)cc6Cl)O5)cc4)CC3)cc2)c1=O (centres unmarked) [ITZ, Itraconazole]	above 530 µg/L	
CC(=O)O[C@]1(C(C)=O)CC[C@H]2[C@@H]3CCC4=CC(=O)CCC4=C3[C@@H](c3ccc(N(C)C)cc3)C[C@@]21C [ulipristal acetate]		5.8 fold
